Experimental data: ChEMBL document CHEMBL4715714, “Design, synthesis and biological evaluation of thiosemicarbazones, hydrazinobenzothiazoles and arylhydrazones as anticancer agents with a potential to overcome multidrug resistance” (Eur J Med Chem, 2016)
Calls of active or inactive are those of the source. The calls are words filed in the database; no cut-off is given here.

Assays:
MES-SA [1] = assay: Cytotoxicity against human MES-SA cells assessed as inhibition of cell proliferation at >=50 uM incubated for 72 hrs by MTT assay; type: functional, cell-based; settings: dose microM >=50, time 72.0 hrs
Procedure, shortened: (§1)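 Cells were seeded (10000/well for A2780, 5000/well for MES-SA/Dx5 and KB-3-1/V1) and left to attach 12 h, then exposed to compound for 72 h. Medium was removed, and MTT (0.83 mg/mL) was added for 1 h at 37 °C. Cells were lysed in DMSO and absorbance read at 540 nm. Signal was corrected for unstained lysate background, normalized to untreated cells, and IC50 taken from a sigmoidal dose-response fit.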

MES-SA/Dx5 [2] = assay: Cytotoxicity against human MES-SA/DX5 cells assessed as inhibition of cell proliferation at >=50 uM incubated for 72 hrs by MTT assay; type: functional, cell-based; settings: dose microM >=50, time 72.0 hrs; procedure, shortened: as §1
MES-SA/Dx5 [3] = assay: Cytotoxicity against human MES-SA/DX5 cells assessed as inhibition of cell proliferation incubated for 72 hrs by MTT assay; type: functional, cell-based; settings: for IC50: MES-SA/Dx5, 72 h; procedure, shortened: as §1
KB-V1 [4] = assay: Cytotoxicity against human KB-V1 cells assessed as inhibition of cell proliferation incubated for 72 hrs by MTT assay; type: functional, cell-based; settings: for IC50: KB-V1, 72 h; procedure, shortened: as §1
MES-SA [5] = assay: Cytotoxicity against human MES-SA cells assessed as inhibition of cell proliferation incubated for 72 hrs by MTT assay; type: functional, cell-based; procedure, shortened: as §1
KB 3-1 [6] = assay: Cytotoxicity against human KB-3-1 cells assessed as inhibition of cell proliferation incubated for 72 hrs by MTT assay; type: functional, cell-based; settings: for IC50: KB 3-1, 72 h; procedure, shortened: as §1
KB 3-1 [7] = assay: Cytotoxicity against human KB-3-1 cells assessed as inhibition of cell proliferation at >=50 uM incubated for 72 hrs by MTT assay; type: functional, cell-based; settings: dose microM >=50, time 72.0 hrs; procedure, shortened: as §1
KB-V1 [8] = assay: Cytotoxicity against human KB-V1 cells assessed as inhibition of cell proliferation at >=50 uM incubated for 72 hrs by MTT assay; type: functional, cell-based; settings: dose microM >=50, time 72.0 hrs; procedure, shortened: as §1
MES-SA/Dx5 [9] = assay: Cytotoxicity against human MES-SA/DX5 cells assessed as inhibition of cell proliferation at <50 uM incubated for 72 hrs by MTT assay; type: functional, cell-based; settings: dose microM <50, time 72.0 hrs; procedure, shortened: as §1
MES-SA [10] = assay: Cytotoxicity against human MES-SA cells assessed as inhibition of cell proliferation at <50 uM incubated for 72 hrs by MTT assay; type: functional, cell-based; settings: dose microM <50, time 72.0 hrs; procedure, shortened: as §1
A2780 ADR = assay: Cytotoxicity against human A2780adr cells assessed as inhibition of cell proliferation incubated for 72 hrs in presence of efflux pump inhibitor, Tariquidar by MTT assay; type: functional, cell-based
[11] = Selectivity ratio of IC50 for human MES-SA cells transfected with mCherry to IC50 for human MES-SA/DX5 cells transfected with mCherry incubated for 72 hrs by fluorescent assay; type: functional
MES-SA/Dx5 [12] = assay: Cytotoxicity against human MES-SA/DX5 cells transfected with mCherry fluorescent protein incubated for 72 hrs in presence of efflux pump inhibitor, Tariquidar by fluorescence assay; type: functional, cell-based
Procedure, shortened: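 The mCherry-expressing cells (lentiviral) were seeded at 5000 or 2500 per well, attached for 24 h, and exposed 72 h to compounds with Tariquidar coadministered. Live-cell signal was fluorescence at 585 nm excitation and 610 nm emission.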

[13] = Cytotoxicity against human A2780adr cells assessed as inhibition of cell proliferation incubated for 72 hrs by MTT assay; type: functional, cell-based; settings: A2780 ADR; procedure, shortened: as §1
KB-V1 [14] = assay: Cytotoxicity against human KB-V1 cells assessed as inhibition of cell proliferation incubated for 72 hrs in presence of efflux pump inhibitor, Tariquidar by MTT assay; type: functional, cell-based
MES-SA/Dx5 [15] = assay: Cytotoxicity against human MES-SA/DX5 cells transfected with mCherry fluorescent protein assessed as inhibition of cell proliferation incubated for 72 hrs by fluorescent assay; type: functional, cell-based; settings: Homo sapiens, MES-SA/Dx5, 72 h; read-out: IC50
Procedure, shortened: (§2)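 MES-SA and MES-SA/Dx5 cells were made to stably express mCherry by lentiviral transduction. Cells were seeded at 5000 (96-well) or 2500 (384-well) per well, allowed to attach 24 h, then treated with compound dilutions for 72 h. Viability was read as fluorescence, excitation 585 nm, emission 610 nm.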

A2780 = assay: Cytotoxicity against human A2780 cells assessed as inhibition of cell proliferation incubated for 72 hrs by MTT assay; type: functional, cell-based; settings: A2780, 72 h; procedure, shortened: as §1
MES-SA/Dx5 [16] = assay: Cytotoxicity against human MES-SA/DX5 cells incubated for 72 hrs in presence of efflux pump inhibitor, Tariquidar by MTT assay; type: functional, cell-based
Procedure, shortened: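 Run as the 72 h MTT viability readout (12 h attachment, MTT 0.83 mg/mL for 1 h, DMSO lysis, A540), with the P-gp inhibitor Tariquidar at 1 µM co-present. IC50 came from sigmoidal fits of 2 to 4 independent experiments.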

MES-SA/Dx5 [17] = assay: Reduction in P-gp expression in human MES-SA/DX5 cells measured after 5 rounds of treatment by DAPI staining based immunocytochemistry analysis; type: functional, cell-based
Procedure, shortened: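 Treated cells were plated in chamber slides, fixed after 1 day in 4% paraformaldehyde for 15 min, and blocked 1 h (BSA, fish gelatin, goat serum, Triton X-100). They were stained with anti-P-gp MRK16 (1:500, 1 h), then PE goat anti-mouse IgG (1:250, 1 h), with DAPI 1 µM for 10 min. Imaging used fluorescence and confocal microscopy.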

[18] = Selectivity ratio of IC50 for human A2780 cells to IC50 for human A2780adr cells incubated for 72 hrs by MTT assay; type: functional
Procedure, shortened: (§3)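 The selectivity ratio is the IC50 in P-gp-negative parental cells divided by the IC50 in the P-gp-positive resistant partner.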

[19] = Selectivity ratio of IC50 for human MES-SA cells to IC50 for human MES-SA/DX5 cells incubated for 72 hrs by MTT assay; type: functional; procedure, shortened: as §3
[20] = Selectivity ratio of IC50 for human KB-3-1 cells to IC50 for human KB-V1 cells incubated for 72 hrs by MTT assay; type: functional; procedure, shortened: as §3
MES-SA/Dx5 [21] = assay: Reduction in P-gp expression in human MES-SA/DX5 cells at IC20 concentration incubated for 5 days by calcein-AM staining based flow cytometric analysis; type: functional, cell-based; settings: time 5.0 day
Procedure, shortened: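 MES-SA/Dx5 cells were grown 5 days with compound at IC20 values calculated from viability assays, then recovered in drug-free medium refreshed every fifth day. At 80% confluency, cells were stained with Calcein AM with or without verapamil, with TO-PRO-3 excluding dead cells, and analysed by flow cytometry for the P-gp-negative fraction.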

MES-SA [22] = assay: Cytotoxicity against human MES-SA cells transfected with mCherry fluorescent protein assessed as inhibition of cell proliferation incubated for 72 hrs by fluorescent assay; type: functional, cell-based; settings: Homo sapiens, MES-SA, 72 h; read-out: IC50; procedure, shortened: as §2

## COc1ccc(NC(=S)NNc2nc3ccccc3s2)cc1
MES-SA [1]
  Activity: inactive
MES-SA/Dx5 [2]
  Activity: inactive
MES-SA/Dx5 [3]
  pIC50: inactive
KB-V1 [4]
  pIC50: inactive
MES-SA [5]
  pIC50: inactive
KB 3-1 [6]
  pIC50: inactive
KB 3-1 [7]
  Activity: inactive
KB-V1 [8]
  Activity: inactive

## COc1ccc(NC(=S)NNC(=S)Nc2ccc(OC)cc2)cc1
MES-SA/Dx5 [9]
  Activity: inactive
MES-SA/Dx5 [3]
  pIC50: inactive
MES-SA [5]
  pIC50: inactive
MES-SA [10]
  Activity: inactive

## O=C1Nc2ccccc2/C1=N/NC(=S)Nc1ccc([N+](=O)[O-])cc1
A2780 ADR
  Activity: inactive
[11]
  Ratio IC50: 3.55
MES-SA/Dx5 [3]; read-out: IC50
  IC50: 4.74 µM
MES-SA/Dx5 [3]; read-out: pIC50 (converted)
  IC50: 4.68 µM
MES-SA/Dx5 [12]
  Activity: inactive
[13]; read-out: IC50
  IC50: 8.78 µM
[13]; read-out: pIC50 (converted)
  IC50: 8.91 µM
KB-V1 [14]
  Activity: inactive
MES-SA/Dx5 [15]
  IC50: 7.55 µM
KB-V1 [4]; read-out: IC50
  IC50: 4.58 µM
KB-V1 [4]; read-out: pIC50 (converted)
  IC50: 4.47 µM
A2780; read-out: IC50
  IC50: 25.7 µM
A2780; read-out: pIC50 (converted)
  IC50: 24.5 µM
MES-SA/Dx5 [16]
  Activity: inactive
MES-SA/Dx5 [17]
  inhibition: Active
[18]
  Ratio IC50: 2.98
[19]
  Ratio IC50: 1.77
[20]
  Ratio IC50: 1.82
MES-SA [5]; read-out: IC50
  IC50: 9.17 µM
MES-SA [5]; read-out: pIC50 (converted)
  IC50: 8.51 µM
KB 3-1 [6]; read-out: IC50
  IC50: 8.2 µM
KB 3-1 [6]; read-out: pIC50 (converted)
  IC50: 7.76 µM
MES-SA/Dx5 [21]
  inhibition: Active
MES-SA [22]
  IC50: 15.8 µM
